experiment: Toxicity liver stage against HepG2, at 10uM; type: cell-based; design: test concentration 10 uM, cell line HepG2-A16-CD81EGFP; details: human, HepG2-A16-CD81EGFP cells; read-out: INHIBITION
Method in brief: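 Uninfected HepG2-A16-CD81EGFP cells, 3 × 10^3 per well, 1536-well, plated on prespotted compound at 10 μM final, parasite-free screening media added to match infected plates; puromycin 10 μM positive, DMSO 0.5% negative; run in parallel with 48 h PbLuc assay at 37 °C, 5% CO2; viability by CellTiter-Glo luminescence, normalized to controls.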

Compound | cytotoxicity at 10 µM [%]
COCCOc1ccnc(-c2noc([C@@H]3CCCN3CC(C)C)n2)c1 | -8.64
CCNC(=O)N1CC[C@@H](CC(=O)O)[C@@H](CC2=NCCc3ccccc32)C1 | 2.7
COc1ccc(CN2CC(O)CN(C(=O)OCC(C)(C)C)CC2=O)cc1 (configuration not stated) | 2.55
O=C(CCn1ccc(=O)[nH]c1=O)N1CCC(Oc2ncccc2Cl)CC1 | 1.71
Cc1oncc1C(=O)N1CC2CC1(C(=O)N1CCCC1)C2 | 4.91
CO[C@H]1CCN(C(=O)c2cc(C)on2)[C@H]1Cc1ccncc1 | 1.2
O=C(CC1CC1)N1C[C@@H]2CN(c3ccccc3)C(=O)[C@@H]2C1 | -1.48
c1cc(CN2CCc3nc(N4CCOCC4)nc(NC4CC4)c3C2)co1 | 12
CN(C)C(=O)CN1C[C@H]2CCN(C(=O)c3ccncc3)CC[C@H]2S1(=O)=O | -1.55
CCn1ncc2c1C(COC)CN(Cc1nccs1)C2 (configuration not stated) | 9.41
CNC(=O)[C@H]1C[C@@H]2CN(C(=O)c3ccoc3)C[C@@H]2N1S(C)(=O)=O | -3.88
O=c1[nH]nc2c(S(=O)(=O)N3CCCCCC3)cccn12 | 2.1
Cc1n[nH]c(C)c1CCC(=O)N1CCC(O)(CN2CCN(C)CC2)C1 (configuration not stated) | -6.13
Oc1cc(-c2ccsc2)nc(C2CCN(Cc3ccncc3)CC2)n1 | -7.7
Cc1nc(C)c(C(=O)N2CCCC2(C)C(=O)NC2CCCC2)s1 (configuration not stated) | -1.13
Cc1cncnc1C1CCN(C(=O)CN(C)C)CC1 | -7.91
Cc1ccc(N(C)[C@@H]2CC[C@@H]3CN(C(=O)CC4CCOCC4)C[C@@H]32)nn1 | -1.79
Cn1cc(CN2CCCC(c3nc(O)cc(-c4cccs4)n3)C2)cn1 (configuration not stated) | -5.89
Cc1ccc(CNC(C)c2cc(F)ccc2N2CCN(C)CC2)o1 (configuration not stated) | 0.513
Cn1nc2c(cc1=O)CN(CC1CCCCO1)CC2 (configuration not stated) | 2.58
COc1ccc(-n2cc(CNC(=O)c3ccccn3)nn2)cc1 | -4.05
CCC(CC)(CCCNC(=O)c1c(C)noc1C)C1OCCO1 | 1.98
COc1c(C2CCCN2c2ncnc3c2cnn3C)c(C)nn1C (configuration not stated) | 1.95

Compound | cytotoxicity at 10 µM [%]
Cc1nc(C)c(C(C)NCc2c(C)nn(C)c2N(C)C)s1 (configuration not stated) | -4.96
CC1(NC(=O)CC2CCc3ccccc32)CCOCC1 (configuration not stated) | 0.995
CC(=O)NCCCNC(=O)N1CCN(c2cc(F)ccc2F)CC1 | -5.14
COc1ccccc1OCc1nc2cc3c(cc2c(=O)o1)OCCCO3 | 1.37
O=C(NCC1CCC1)c1ccc(-n2ccnc2)nn1 | 2.18
CCCn1nnnc1CSc1nccn1CC | -5.15
COc1cccc(CSc2nnc(C)n2CC(N)=O)c1 | 3.59
O=C(c1ccoc1)N1CCC(NCc2ccccc2-n2ccnc2)CC1 | 5.89
CNC(=O)C1CCN(C(=O)NCc2ccc(C)n2C)CC1 | -1.81
CCC(C)(CNC(=O)Nc1nncs1)N1CCOCC1 (configuration not stated) | -7.98
Cc1nc(CN2CCN(C(=O)c3ccc(=O)n(C)c3)CC2)cs1 | -2.95
CCCc1cc(NCCn2cccn2)n2ncnc2n1 | 5.28
CCN1CCOC(CNCc2ccc(OC)c(F)c2)C1 (configuration not stated) | 1.79
CNC(=O)CCN1CCN(C(C)c2ccc(Cl)cc2)CC1 (configuration not stated) | -0.82
CCOC(=O)NC(CNC(=O)c1cc(Cl)ccn1)CC(C)C (configuration not stated) | 5.38
Cc1ccc(CN(C)C(=O)CN2CCCC2c2cnn(C)c2)o1 (configuration not stated) | -1.69
CCC(COC)NC(=O)N1CCC(n2ccc(C(F)(F)F)n2)CC1 (configuration not stated) | -12
CCOC(=O)NCCC(=O)NC(C)(C)c1ccc2c(c1)OCCO2 | -0.418
O=C(NCc1csc2ccccc12)NCC1(O)CCSC1 (configuration not stated) | 3.19
c1ccc(N2CCC(NCCc3ccc(-n4cccn4)cc3)CC2)nc1 | 21.1
Cn1cnnc1-c1cncc(NCc2cccc3c2OC(C)(C)C3)c1 | 7.84
O=C(C1CCN(c2ccnc3ccc(Br)cc23)CC1)N1CCOCC1 | 15.6
Cn1ccc(C(=O)NCCOc2ccc3c(c2)CCC3)cc1=O | 3.68

Compound | cytotoxicity at 10 µM [%]
Cc1csc(CNc2cnn(CC(C)C)c2)n1 | -6.63
CCc1nc(C(=O)N2CC(C)CN(C)c3ccccc32)c[nH]1 (configuration not stated) | -3.47
CCCn1nnnc1COc1cc(OC)ccc1C(N)=O | -4.42
CNS(=O)(=O)c1cc(C(=O)N(C)Cc2sccc2C)c(C)o1 | -8.43
COCCCn1ccc(NS(=O)(=O)c2cc(C)c(F)cc2F)n1 | 20.1
CCC(C)(NCc1nc(C)c(C)o1)c1nccs1 (configuration not stated) | -2.05
Cc1noc(C)c1CC(=O)N1CCCC(n2ccnc2C)C1 (configuration not stated) | -4.49
COc1ccccc1OC(C)CNC(=O)c1cnc[nH]1 (configuration not stated) | 1.57
CCn1ncc2c1NC(=O)C(C#N)C21CCCC1 (configuration not stated) | -0.242
CC(C)N1Cc2cccc(NCC(=O)N(C)C3CCCCC3)c2C1 | 4.83
FC(F)(F)C1CCCn2c(CNCc3ccsc3)nnc21 (configuration not stated) | 16.5
COC1CCN(C(=O)c2c(Cl)c3ccccc3n2C)CC1 | 4.39
CC(=O)Nc1nc(CN2CCCCC2Cn2cccn2)cs1 (configuration not stated) | -6.7
Cc1oncc1C(=O)N1CCC2(CC1)C(c1cnn(C)c1)CC(=O)N2C (configuration not stated) | -75.6
N#Cc1ccc(Nc2nc3c(s2)C(=O)CN(CC2CC2)C3)cc1 | -5.28
COC[C@@]12CC[C@@H](N3CCOCC3)C[C@H]1CCN(c1cnccn1)C2 | 4.76
Cn1nnnc1SCCNC(=O)c1cccc2ccnn12 | -59.1
Cc1ncsc1CCn1ccnc1-c1cc2n(n1)CCCNC2 | -0.434
CCO[C@H]1COC[C@@H]1NC(=O)CCc1nc(-c2ccccc2)no1 | 15.8
Cc1nc(C(=O)NCCS(=O)(=O)N2CCCC2)cs1 | 13.4
CCC(=O)Nc1cc(Cl)ccc1C(=O)N(C)Cc1noc(CC)n1 | 7.1
Cc1ncsc1C(=O)N1CCCC(c2nccn2Cc2cscn2)C1 (configuration not stated) | -0.0612
CCC(CO)N(Cc1ccco1)C(=O)c1ccccc1NC (configuration not stated) | 2.1

Compound | cytotoxicity at 10 µM [%]
CCN(Cc1cc(F)c(OC)c(Cl)c1)Cc1noc(CC(C)C)n1 | -2.84
Cn1ccnc1C1CCN(CCC2CCOC2)CC1 (configuration not stated) | -4.06
N#Cc1ccccc1CN1CCC(c2nccn2CC(N)=O)CC1 | -8.61
CCC(NC(=O)CC1CCN(CC)CC1)c1cn2cccnc2n1 (configuration not stated) | 2.46
COc1ccc(-c2c[nH]c(C3CC(=O)N(CC(C)C)C3)n2)cc1 (configuration not stated) | 5.35
CCc1ccccc1NC(=O)c1cccc(N(C)S(C)(=O)=O)c1C | -4.68
Cc1cc(C2CCC2)nc(N(C)Cc2cnccn2)n1 | -1.86
CC(C)n1cnnc1Cn1c(=O)ccc2ccccc21 | 5.62
COCCc1noc(CN2CCC3(CCCO3)CCC2=O)n1 (configuration not stated) | 5.35
COCC1CCCCN1C(=O)c1cc(-c2cccc(OC)c2)n[nH]1 (configuration not stated) | 9.34
O=C1CCC2(CCN(Cc3cc(F)ccc3Cl)CC2)CN1C1CCCC1 | 53.1
CCCc1nc(C(C)(C)NC(=O)C2CC(=O)N(C3CCCC3)C2)no1 (configuration not stated) | -0.734
CC(C)c1n[nH]c(C2CN(C(=O)CCc3cscn3)CCO2)n1 (configuration not stated) | -1.51
Cc1ncsc1C(=O)N(C)Cc1ccccc1 | -6.92
Cc1nc(CN2CCCC(NCc3cccc(C(N)=O)c3)C2)no1 (configuration not stated) | -14.5
CC1CN(Cc2ccc(-n3cccn3)cc2)CCO1 (configuration not stated) | -7.18
Cc1ccc(-c2nc(CN3CCCC3Cn3cncn3)cs2)o1 (configuration not stated) | -7.88
CCc1cnc(CN2CCC(N(Cc3noc(CC)n3)C(C)=O)C2)o1 (configuration not stated) | -4.17
CC(NC(=O)NCCn1ccnc1)c1ccc2c(c1)CCC(=O)N2 (configuration not stated) | -18.1
CCN1CCN(c2ccc(CNC(=O)c3cnn(C)c3C)cn2)CC1 | -11.1
COc1ccc(C2CCCN2C(=O)Nc2ccc(OC)nc2)cc1 (configuration not stated) | 2.58
CCNC(=O)N1CCN(C(=O)c2cc(Cl)cc3cccnc23)CC1 | -9.62
CC(NC(=O)NCCCN(C)S(C)(=O)=O)c1cccc(Cl)c1 (configuration not stated) | 3.44

Compound | cytotoxicity at 10 µM [%]
Cc1cn2nc(N3CCCC3Cn3nc(C)cc3C)sc2n1 (configuration not stated) | -1.32
COc1ccc(CN2CCCC(Cn3nc(C)nc3C)C2)cc1F (configuration not stated) | -0.409
CN(Cc1ccco1)C(=O)CN1CCCCC1Cn1cccn1 (configuration not stated) | 2.91
CC(C)NC(=O)c1sc2ccccc2c1C1CCC(CN)CC1 (configuration not stated) | -3.28
CN1CC(=O)N(c2cccc(F)c2)CC12CCN(Cc1cncn1C)C2 (configuration not stated) | -0.791
Cc1ncnc2c1CCN(c1ccccn1)CC2 | -157
CC(C)NC(=O)C1CN(Cc2ccc(F)cc2)CC12CCOCC2 (configuration not stated) | 3.86
O=C(Nc1cccnc1)[C@H]1CN(Cc2nccs2)C[C@H]2OCC[C@@H]12 | 2.88
Cc1noc(C)c1-c1nc(C2CCCNC2)ccc1CO (configuration not stated) | -21.3
O=C(c1ncccn1)N1C[C@H]2CCC[C@@]2(COc2ccccn2)C1 | 5.29
Cc1nc(C)n(CC2CN(Cc3ccncc3)Cc3nccn3C2)n1 (configuration not stated) | -142
CN1CCC(c2nc3ccc(-c4ccccc4)cn3n2)CC1 | -5.29
c1c[nH]c(CN2CCC3(CC2)COCCN(CCN2CCCC2)C3)c1 | -3.86
c1cnc(N2CCC3(COCCN(CC4CCOCC4)C3)C2)nc1 (configuration not stated) | -1.56
CC(C)CN1CCc2c(CN(C)Cc3ccco3)cncc2C1 | 8.1
CN(C)Cc1cn2c(n1)CN(C(=O)Cc1ccsc1)CC2 | -136
O=C1Nc2ccccc2C12CCN(c1nccs1)CC2 | -0.449
c1cnc2[nH]c(C3CCCNC3)c(CN3CCCOCC3)c2c1 (configuration not stated) | -1.43
CN1C(=O)[C@@H]2CC[C@H]1CN(c1ncnc3ccsc13)C2 | 0.636
c1ccc(OC2C[C@@H]3CN(Cc4cnccn4)C[C@@H]3C2)cc1 (some centres not stated) | -5.92

— ChEMBL document CHEMBL4513216, “Probing the Open Global Health Chemical Diversity Library for Multistage-Active Starting Points for Next-Generation Antimalarials” (ACS Infect Dis, 2020)
